A selection: hits, their analogues and other compounds. The true share with any hit is near 2.8%.
SIRT5 block: SIRT5 desuccinylase inhibitors, primary screen, biochemical, fluorescence imaging, single point, set 5; NAD-dependent protein deacylase sirtuin-5, mitochondrial (Homo sapiens), Q9NXA8; inhibition, % at 15 µM; AID 652115, 2013; Purified SirT5, succinyl-peptide AMC, trypsin-coupled fluorescence; 1.1% of 330,000 active; in the data active means inhibition above about 15%; inconclusive means no clear call, values can overlap the other calls
E-sel inducer: E-selectin induction in HUVECs, primary screen, imaging, HUVEC, immunofluorescence imaging, single point | activation, % at 7.58 µM | AID 686992, 2013 | 0.37% of 260,000 active | normalized: neutral wells 0, TNF-alpha wells 100;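 active means mean E-selectin-positive cell signal at least 10% of the positive control, reached in at least 60% of replicates, without over 20% cell loss; inconclusive means no rule given, readout overlaps actives, possibly toxicity-flagged; inactive means the rest, including those meeting only one limit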
Target sequence (P16581 whole entry, looked up): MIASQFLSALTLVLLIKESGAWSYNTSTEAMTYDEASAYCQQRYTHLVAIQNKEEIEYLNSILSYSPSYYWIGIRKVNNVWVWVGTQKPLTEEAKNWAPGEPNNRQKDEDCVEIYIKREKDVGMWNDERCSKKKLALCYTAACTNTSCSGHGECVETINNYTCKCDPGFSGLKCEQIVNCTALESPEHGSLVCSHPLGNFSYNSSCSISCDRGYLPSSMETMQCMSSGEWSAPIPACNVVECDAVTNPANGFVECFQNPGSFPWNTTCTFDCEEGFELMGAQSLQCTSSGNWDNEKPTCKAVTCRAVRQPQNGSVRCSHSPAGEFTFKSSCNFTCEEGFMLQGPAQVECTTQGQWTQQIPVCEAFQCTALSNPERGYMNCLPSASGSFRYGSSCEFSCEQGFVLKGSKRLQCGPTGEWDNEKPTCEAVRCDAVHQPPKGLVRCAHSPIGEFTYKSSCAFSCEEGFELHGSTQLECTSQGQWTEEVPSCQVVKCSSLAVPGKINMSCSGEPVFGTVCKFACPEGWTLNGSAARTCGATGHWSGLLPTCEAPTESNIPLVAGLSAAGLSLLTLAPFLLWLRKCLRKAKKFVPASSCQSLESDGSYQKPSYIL
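Read-out: % PE-positive cells | Test system: HUVEC | Doses: One compound dose added by pin transfer | Buffer or medium: EGM-2 over gelatin coat | Signal: Immunofluorescence imaging | Benchmarks: TNF-alpha, DMSO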
DENV2 CPE rescue: inhibitors of DENV2 cytopathic effect, primary screen, cell-based, plate reader, single concentration. DENV2-infected cells, cytopathic effect rescue. CPE inhibition, % at 9.99 µM. 1.7% of 350,000 active. AID 651640, 2012; in the data active means CPE inhibition above about 20%, passing the limit was not always enough; inconclusive means no clear call, values can overlap the other calls; tested in BHK-21 cells;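 further: 0% = median of neutral control wells and 100% = median of positive control wells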
* marks the source's active call; other numbers are inactive results; ? = inconclusive; . = no result given; + = active, no number; ! = not confirmed by another sample.

SMILES	SIRT5 block	E-sel inducer	DENV2 CPE rescue
COc1ccc(-c2ccc(CN3C(C(C)C)C(=O)N(Cc4cn(CCC5OCCO5)nn4)CCS3(=O)=O)cc2)cc1OC (stereo not drawn)	-2	0	-2
CCCCCC(=O)N1C[C@@H](n2cc(C3CC3)nn2)[C@H](O)C[C@@H]1c1ccccc1	-7	.	25*
C[C@H]1CN([C@@H](C)CO)C(=O)c2cc(C#CCN(C)C)cnc2O[C@H]1CN(C)C(=O)c1cccc(F)c1	-1	0	34*
CCS(=O)(=O)N1CCC2(CC1)CN(C)[C@H](CO)c1c2c2ccc(OC)cc2n1C	.	0	0
COc1cccc(C(=O)Nc2ccc3c(c2)C(=O)N(C)C[C@H](OC)[C@@H](C)CN(C(C)=O)[C@@H](C)CO3)c1	-3	0	-11
CC(=O)N(C)c1ccc(NC(=O)COc2ccc(Br)cc2C)cc1	3	0	3
CC(=O)N1[C@@H](CO)[C@@H]2c3ccccc3N(S(=O)(=O)c3cccc(C)c3)C[C@@H]21	3	1	1
CC(C)c1onc(C(=O)N2CCN(Cc3ccccc3)CC2)c1[N+](=O)[O-]	.	.	168*
CNC[C@H]1Oc2c(NS(=O)(=O)c3cccs3)cccc2C(=O)N([C@@H](C)CO)C[C@H]1C	-1	0	26*
COc1ccccc1-c1cc2nc(NCCOc3ccccc3)ccn2n1	.	1	8
COc1cccc(NC(=O)N[C@H]2CC[C@@H](CC(=O)N3CCCCC3)O[C@@H]2CO)c1	6	0	?
CC(C)C[C@@H](CNCC(=O)[C@H](CC(C)C)NC(=O)c1[nH]cnc1C(=O)N[C@@H](C)CN)NC(=O)c1nc[nH]c1C(=O)N[C@@H](CC(=O)O)C(=O)O	.	0	87*
C/C=C/c1ccc([C@@H]2[C@H](CO)N(Cc3cncnc3)C23CN(C(=O)COC)C3)cc1	0	0	22*
O=C(Nc1ccc(F)cc1)N1CCCCN2[C@@H](CO)[C@H](c3ccc(C4=CCCCC4)cc3)[C@@H]2C1	2	0	3
O=C(C[C@@H]1CC[C@@H]2[C@H](COC[C@H](O)CN2Cc2ccccc2)O1)NCc1ccccc1Cl	0	0	8
COc1ccc2c3c([nH]c2c1)[C@H](CO)N(Cc1ccccc1Cl)CC31CCN(C(C)=O)CC1	.	-1	22*
C[C@H](CO)N1C[C@H](C)[C@H](CN(C)C)Oc2cc(C#CC3(O)CCCC3)ccc2S1(=O)=O	-1	0	26*
CO[C@H](CN(C)C(=O)c1ccccc1F)[C@@H](C)CN([C@H](C)CO)S(=O)(=O)c1ccc(C)cc1	3	0	0
Cn1nc(C(=O)NNC(=O)c2cccc(Cl)c2)c2ccccc2c1=O	1	.	67*
CO[C@@H]1CN(C)C(=O)c2ccc(NC(=O)Nc3cccc(F)c3)cc2OC[C@@H](C)N(C(=O)Nc2c(C)noc2C)C[C@H]1C	.	0	63*
COc1ccccc1/C=C/c1nc(S(=O)(=O)c2ccccc2)c(N2CCC(C(N)=O)CC2)o1	17*	.	-2
CC(=O)C[C@H](O)CC(=O)[C@H]1OC(=O)CCCCC/C=C/Cc2ccccc21	.	0	-6
Cc1ccc(S(=O)(=O)Nc2ccc3c(c2)C(=O)N([C@H](C)CO)C[C@H](C)[C@@H](CN(C)C(=O)Nc2ccc(C(F)(F)F)cc2)OCCCC[C@@H](C)O3)cc1	7	1	6
Cn1cc(-c2cnc3c(NC=O)cc(-c4cccc(C(F)(F)F)c4)cn23)cn1	-2	0	27*
NCCCCCCNC(=O)[C@H]1C[C@H]2C(=O)N[C@@H](Cc3ccccc3)C(=O)N2[C@H]1c1cccc(OCCO)c1	1	.	21*
SMILES	SIRT5 block	E-sel inducer	DENV2 CPE rescue
C[C@@H]1CN([C@H](C)CO)C(=O)c2cc(NC(=O)Nc3ccccc3)ccc2O[C@@H]1CN(C)C(=O)Nc1ccc(C(F)(F)F)cc1	4	0	-1
O=C(CC(C(=O)O)c1ccc(Cl)cc1)c1ccc(Br)cc1 (stereo not drawn)	17*	0	0
COCC#Cc1ccc([C@@H]2[C@@H](CO)N3CCCCN(S(=O)(=O)c4ccccc4C)C[C@@H]23)cc1	11	0	-2
c1ccc(CCC2Cc3ccccc3N2)cc1 (stereo not drawn)	15*	0	-5
COc1ccccc1NC(=O)N1CC(=O)N2[C@@H](CO)[C@H](c3ccc(C#Cc4ccccc4)cc3)[C@@H]2C1	1	0	-4
C[C@H]1CN([C@@H](C)CO)C(=O)c2cccc(NC(=O)Nc3ccc4c(c3)OCO4)c2O[C@@H]1CN(C)Cc1ccc(C(=O)Nc2ccccc2N)cc1	.	1	.
C[C@H](CO)N1C[C@H](C)[C@@H](CN(C)C(=O)Nc2ccccc2)Oc2c(NS(=O)(=O)c3ccc(Cl)cc3)cccc2C1=O	0	0	-1
O=C1C(Cl)=C(N2CCCC2)C(=O)N1c1ccc(F)cc1	-2	0	10
C[C@H]1CN([C@@H](C)CO)C(=O)c2cc(NC(=O)CCCN(C)C)ccc2O[C@@H]1CN(C)S(=O)(=O)c1ccc(Cl)cc1	-2	0	+
CO[C@@H]1CN(C)C(=O)c2ccc(NC(=O)c3cc(C)on3)cc2OC[C@H](C)N(CC2CC2)C[C@@H]1C	10	2	-12
CCCNC(=O)[C@@H]1[C@@H](CO)[C@@H]2Cn3c(ccc(-c4ccccc4F)c3=O)[C@H]1N2CCC	.	0	.
COc1ccc2c3c([nH]c2c1)[C@@H](CO)N(C(=O)NC(C)C)CC31CN(C(=O)C2CCCCC2)C1	.	0	3
COc1ccc(NC(=O)C2C(c3ccc4c(c3)OCO4)=Nc3ccccc3N2C(=O)c2cccc(C(F)(F)F)c2)cc1 (stereo not drawn)	-4	0	-2
C[C@@H]1CN([C@@H](C)CO)C(=O)c2cc(NC(=O)Nc3ccc(F)cc3)ccc2O[C@@H](C)CCCCO[C@H]1CN(C)Cc1ccncc1	.	0	-3
OC[C@@H]1[C@H](c2ccc(/C=C/c3ccccc3)cc2)[C@@H]2CN(Cc3ccncc3)CCCCN12	1	-1	-19
Cc1cc(Cl)nc(Cl)c1C(=O)N1CCOCC1	22*	4	-1
O=C(C[C@@H]1CC[C@@H]2[C@H](COC[C@@H](O)CN2C(=O)c2ccccc2F)O1)NCc1ccccc1	-2	0	-9
C[C@@H]1CN([C@@H](C)CO)C(=O)c2cc(C3=CCCCC3)cnc2O[C@H]1CN(C)C(=O)Nc1cccc(F)c1	0	0	30*!
COc1ccc2c3c(n(C)c2c1)[C@H](CO)N(S(C)(=O)=O)CC31CN(C(=O)Nc2cccc(F)c2)C1	-2	0	4
COc1ccc(S(=O)(=O)Nc2ccc3c(c2)CC(=O)N([C@@H](C)CO)C[C@@H](C)[C@H](CN(C)C(=O)Nc2cccc4ccccc24)O3)cc1	-1	11	3
